From article PMC9126795 (eBioMedicine, 2022)

Legend:
Assay type in all cases: in vivo, human
[1] = test system: patients with HCV and HBV liver cirrhosis; assay: Child-Pugh; settings: 12 weeks after PRI-724 administration
Summary of the method: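 Patients with HCV- or HBV-induced cirrhosis (Child–Pugh A or B) received the test compound at 280 mg/m² by 4 h IV infusion twice weekly for 12 weeks. Child–Pugh class and score were assessed at baseline and 12 weeks post-treatment. Fourteen patients were analysed, with one who discontinued excluded.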

[2] = test system: patients with HCV and HBV liver cirrhosis; assay: FIB-4 index, post-hoc analysis; settings: before and after administration
Summary of the method: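 This post-hoc analysis covered HCV/HBV cirrhosis patients given 280 mg/m² of the test compound by 4 h IV infusion twice weekly for 12 weeks. FIB-4 index was calculated before and after administration.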

[3] = test system: patients with HCV and HBV liver cirrhosis; assay: Serum ALB, PT and TBIL; settings: 14 patients

With PRI-724 the “Change of CP class in the seven patients with CP class B at baseline” value [1] was “two improved to class A, four remained unchanged, and one worsened”, the FIB-4 index [2] was “statistically significant decrease” and the “Serum ALB level” value [3] was “improved from baseline at some time after PRI-724 administration”. For the same substance, the “Serum TBIL level” value [3] was “improved from baseline at some time after PRI-724 administration”.
